Data as given in ChEMBL document CHEMBL5058577, “EUbOPEN Chemogenomics Library 2 (Multiplex)” (2022).

System: Fibroblast
Assay: Multiplex assay against human fibroblast
Type: toxicity, cell-based
Procedure, shortened: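 Tubulin, mitochondrial-mass and membrane-permeability phenotypes are per cents of healthy-nucleus cells. Cells were gated by CellPathfinder machine learning into Hoechst high-intensity objects or normal cells, normal cells into healthy, pyknosed or fragmented nuclei, and pyknosed cells into mitotic or apoptotic. Before that, live cells stained at seeding with Hoechst33342, BioTracker Green Microtubule Cytoskeleton Dye, MitoTracker Red and Annexin V Alexa Fluor 680 were imaged on a CQ1 microscope at 37°C and 5% CO2 after compound addition.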

[1] = 12 h, 1 µM, compound concentration 1 uM, replicate 1
[2] = 12 h, 1 µM, compound concentration 1 uM, replicate 2
[3] = 12 h, 10 µM, compound concentration 10 uM, replicate 1
[4] = 12 h, 10 µM, compound concentration 10 uM, replicate 2
[5] = 24 h, 1 µM, compound concentration 1 uM, replicate 1
[6] = 24 h, 1 µM, compound concentration 1 uM, replicate 2
[7] = 24 h, 10 µM, compound concentration 10 uM, replicate 1
[8] = 24 h, 10 µM, compound concentration 10 uM, replicate 2
[9] = 48 h, 1 µM, compound concentration 1 uM, replicate 1
[10] = 48 h, 1 µM, compound concentration 1 uM, replicate 2
[11] = 48 h, 10 µM, compound concentration 10 uM, replicate 1
[12] = 48 h, 10 µM, compound concentration 10 uM, replicate 2

SMILES: CSc1nc(NC2CCCC2)c([N+](=O)[O-])c(NC2CCCC2)n1 [GS-39783]
- Population Apoptotic (%) [1]: 50%
- Population Fragmented Nuclei (%) [1]: 16%
- Population Healthy Nuclei (%) [1]: 66%
- Population Hoechst High Intensity Objects (%) [1]: 3%
- Population Membrane Permeable-Phenotype (%) [1]: 2%
- Population Mitochondria Different-Phenotype (%) [1]: 6%
- Population Mitotic Cells (%) [1]: 50%
- Population Normal (%) [1]: 96%
- Population Pyknosed Nuclei (%) [1]: 16%
- Population Tubulin-Different-Phenotype (%) [1]: 29%
- Total Cell Count [1]: 137
- Population Apoptotic (%) [2]: 39%
- Population Fragmented Nuclei (%) [2]: 28%
- Population Healthy Nuclei (%) [2]: 46%
- Population Hoechst High Intensity Objects (%) [2]: 5%
- Population Membrane Permeable-Phenotype (%) [2]: 10%
- Population Mitochondria Different-Phenotype (%) [2]: 10%
- Population Mitotic Cells (%) [2]: 60%
- Population Normal (%) [2]: 94%
- Population Pyknosed Nuclei (%) [2]: 25%
- Population Tubulin-Different-Phenotype (%) [2]: 57%
- Total Cell Count [2]: 135
- Population Apoptotic (%) [3]: 54%
- Population Fragmented Nuclei (%) [3]: 16%
- Population Healthy Nuclei (%) [3]: 62%
- Population Hoechst High Intensity Objects (%) [3]: 5%
- Population Membrane Permeable-Phenotype (%) [3]: 0%
- Population Mitochondria Different-Phenotype (%) [3]: 5%
- Population Mitotic Cells (%) [3]: 45%
- Population Normal (%) [3]: 94%
- Population Pyknosed Nuclei (%) [3]: 21%
- Population Tubulin-Different-Phenotype (%) [3]: 39%
- Total Cell Count [3]: 184
- Population Apoptotic (%) [4]: 36%
- Population Fragmented Nuclei (%) [4]: 25%
- Population Healthy Nuclei (%) [4]: 52%
- Population Hoechst High Intensity Objects (%) [4]: 6%
- Population Membrane Permeable-Phenotype (%) [4]: 4%
- Population Mitochondria Different-Phenotype (%) [4]: 16%
- Population Mitotic Cells (%) [4]: 63%
- Population Normal (%) [4]: 93%
- Population Tubulin-Different-Phenotype (%) [4]: 70%
- Total Cell Count [4]: 165
- Population Apoptotic (%) [5]: 30%
- Population Fragmented Nuclei (%) [5]: 12%
- Population Healthy Nuclei (%) [5]: 69%
- Population Hoechst High Intensity Objects (%) [5]: 2%
- Population Membrane Permeable-Phenotype (%) [5]: 3%
- Population Mitochondria Different-Phenotype (%) [5]: 4%
- Population Mitotic Cells (%) [5]: 69%
- Population Normal (%) [5]: 97%
- Population Pyknosed Nuclei (%) [5]: 17%
- Population Tubulin-Different-Phenotype (%) [5]: 27%
- Total Cell Count [5]: 132
- Population Apoptotic (%) [6]: 32%
- Population Fragmented Nuclei (%) [6]: 31%
- Population Healthy Nuclei (%) [6]: 44%
- Population Membrane Permeable-Phenotype (%) [6]: 10%
- Population Mitochondria Different-Phenotype (%) [6]: 12%
- Population Mitotic Cells (%) [6]: 67%
- Population Pyknosed Nuclei (%) [6]: 23%
- Population Tubulin-Different-Phenotype (%) [6]: 60%
- Total Cell Count [6]: 133
- Population Apoptotic (%) [7]: 58%
- Population Fragmented Nuclei (%) [7]: 17%
- Population Healthy Nuclei (%) [7]: 65%
- Population Hoechst High Intensity Objects (%) [7]: 2%
- Population Membrane Permeable-Phenotype (%) [7]: 0%
- Population Mitochondria Different-Phenotype (%) [7]: 4%
- Population Mitotic Cells (%) [7]: 41%
- Population Normal (%) [7]: 97%
- Population Pyknosed Nuclei (%) [7]: 17%
- Population Tubulin-Different-Phenotype (%) [7]: 33%
- Total Cell Count [7]: 172
- Population Apoptotic (%) [8]: 36%
- Population Fragmented Nuclei (%) [8]: 25%
- Population Healthy Nuclei (%) [8]: 52%
- Population Hoechst High Intensity Objects (%) [8]: 7%
- Population Membrane Permeable-Phenotype (%) [8]: 6%
- Population Mitochondria Different-Phenotype (%) [8]: 10%
- Population Mitotic Cells (%) [8]: 63%
- Population Normal (%) [8]: 92%
- Population Pyknosed Nuclei (%) [8]: 21%
- Population Tubulin-Different-Phenotype (%) [8]: 57%
- Total Cell Count [8]: 164
- Population Apoptotic (%) [9]: 70%
- Population Fragmented Nuclei (%) [9]: 22%
- Population Healthy Nuclei (%) [9]: 69%
- Population Hoechst High Intensity Objects (%) [9]: 4%
- Population Membrane Permeable-Phenotype (%) [9]: 1%
- Population Mitochondria Different-Phenotype (%) [9]: 5%
- Population Mitotic Cells (%) [9]: 30%
- Population Normal (%) [9]: 95%
- Population Pyknosed Nuclei (%) [9]: 7%
- Population Tubulin-Different-Phenotype (%) [9]: 29%
- Total Cell Count [9]: 134
- Population Apoptotic (%) [10]: 33%
- Population Fragmented Nuclei (%) [10]: 41%
- Population Healthy Nuclei (%) [10]: 44%
- Population Hoechst High Intensity Objects (%) [10]: 3%
- Population Membrane Permeable-Phenotype (%) [10]: 23%
- Population Mitochondria Different-Phenotype (%) [10]: 14%
- Population Mitotic Cells (%) [10]: 66%
- Population Normal (%) [10]: 96%
- Population Pyknosed Nuclei (%) [10]: 14%
- Population Tubulin-Different-Phenotype (%) [10]: 60%
- Total Cell Count [10]: 129
- Population Apoptotic (%) [11]: 66%
- Population Fragmented Nuclei (%) [11]: 19%
- Population Healthy Nuclei (%) [11]: 65%
- Population Hoechst High Intensity Objects (%) [11]: 2%
- Population Membrane Permeable-Phenotype (%) [11]: 1%
- Population Mitochondria Different-Phenotype (%) [11]: 5%
- Population Mitotic Cells (%) [11]: 33%
- Population Normal (%) [11]: 97%
- Population Pyknosed Nuclei (%) [11]: 14%
- Population Tubulin-Different-Phenotype (%) [11]: 41%
- Total Cell Count [11]: 168
- Population Apoptotic (%) [12]: 60%
- Population Fragmented Nuclei (%) [12]: 40%
- Population Healthy Nuclei (%) [12]: 46%
- Population Hoechst High Intensity Objects (%) [12]: 6%
- Population Membrane Permeable-Phenotype (%) [12]: 6%
- Population Mitochondria Different-Phenotype (%) [12]: 7%
- Population Mitotic Cells (%) [12]: 40%
- Population Normal (%) [12]: 93%
- Population Pyknosed Nuclei (%) [12]: 13%
- Population Tubulin-Different-Phenotype (%) [12]: 60%
- Total Cell Count [12]: 193

SMILES: O=c1nc2[nH]c3ccccc3nc-2c(=O)[nH]1 [ALLOXAZINE]
- Population Apoptotic (%) [1]: 56%
- Population Fragmented Nuclei (%) [1]: 16%
- Population Healthy Nuclei (%) [1]: 67%
- Population Hoechst High Intensity Objects (%) [1]: 5%
- Population Membrane Permeable-Phenotype (%) [1]: 0%
- Population Mitochondria Different-Phenotype (%) [1]: 2%
- Population Mitotic Cells (%) [1]: 43%
- Population Normal (%) [1]: 94%
- Population Pyknosed Nuclei (%) [1]: 16%
- Population Tubulin-Different-Phenotype (%) [1]: 23%
- Total Cell Count [1]: 193
- Population Apoptotic (%) [2]: 37%
- Population Fragmented Nuclei (%) [2]: 26%
- Population Healthy Nuclei (%) [2]: 50%
- Population Hoechst High Intensity Objects (%) [2]: 3%
- Population Membrane Permeable-Phenotype (%) [2]: 6%
- Population Mitochondria Different-Phenotype (%) [2]: 3%
- Population Mitotic Cells (%) [2]: 62%
- Population Normal (%) [2]: 96%
- Population Pyknosed Nuclei (%) [2]: 23%
- Population Tubulin-Different-Phenotype (%) [2]: 33%
- Total Cell Count [2]: 131
- Population Apoptotic (%) [3]: 33%
- Population Fragmented Nuclei (%) [3]: 23%
- Population Healthy Nuclei (%) [3]: 60%
- Population Hoechst High Intensity Objects (%) [3]: 4%
- Population Membrane Permeable-Phenotype (%) [3]: 3%
- Population Mitochondria Different-Phenotype (%) [3]: 5%
- Population Mitotic Cells (%) [3]: 66%
- Population Normal (%) [3]: 95%
- Population Pyknosed Nuclei (%) [3]: 15%
- Population Tubulin-Different-Phenotype (%) [3]: 23%
- Total Cell Count [3]: 158
- Population Apoptotic (%) [4]: 41%
- Population Fragmented Nuclei (%) [4]: 41%
- Population Healthy Nuclei (%) [4]: 38%
- Population Hoechst High Intensity Objects (%) [4]: 1%
- Population Mitochondria Different-Phenotype (%) [4]: 15%
- Population Mitotic Cells (%) [4]: 58%
- Population Normal (%) [4]: 98%
- Population Pyknosed Nuclei (%) [4]: 20%
- Population Tubulin-Different-Phenotype (%) [4]: 57%
- Total Cell Count [4]: 86
- Population Apoptotic (%) [5]: 52%
- Population Fragmented Nuclei (%) [5]: 17%
- Population Healthy Nuclei (%) [5]: 69%
- Population Hoechst High Intensity Objects (%) [5]: 3%
- Population Membrane Permeable-Phenotype (%) [5]: 0%
- Population Mitochondria Different-Phenotype (%) [5]: 2%
- Population Mitotic Cells (%) [5]: 47%
- Population Normal (%) [5]: 96%
- Population Pyknosed Nuclei (%) [5]: 12%
- Population Tubulin-Different-Phenotype (%) [5]: 21%
- Total Cell Count [5]: 190
- Population Apoptotic (%) [6]: 36%
- Population Fragmented Nuclei (%) [6]: 31%
- Population Healthy Nuclei (%) [6]: 41%
- Population Hoechst High Intensity Objects (%) [6]: 4%
- Population Membrane Permeable-Phenotype (%) [6]: 2%
- Population Mitochondria Different-Phenotype (%) [6]: 0%
- Population Mitotic Cells (%) [6]: 63%
- Population Normal (%) [6]: 95%
- Population Pyknosed Nuclei (%) [6]: 27%
- Population Tubulin-Different-Phenotype (%) [6]: 31%
- Total Cell Count [6]: 114
- Population Apoptotic (%) [7]: 47%
- Population Fragmented Nuclei (%) [7]: 19%
- Population Healthy Nuclei (%) [7]: 64%
- Population Hoechst High Intensity Objects (%) [7]: 3%
- Population Membrane Permeable-Phenotype (%) [7]: 0%
- Population Mitochondria Different-Phenotype (%) [7]: 2%
- Population Mitotic Cells (%) [7]: 52%
- Population Normal (%) [7]: 96%
- Population Pyknosed Nuclei (%) [7]: 15%
- Population Tubulin-Different-Phenotype (%) [7]: 22%
- Total Cell Count [7]: 153
- Population Apoptotic (%) [8]: 64%
- Population Fragmented Nuclei (%) [8]: 45%
- Population Healthy Nuclei (%) [8]: 32%
- Population Mitochondria Different-Phenotype (%) [8]: 7%
- Population Mitotic Cells (%) [8]: 35%
- Population Pyknosed Nuclei (%) [8]: 21%
- Population Tubulin-Different-Phenotype (%) [8]: 50%
- Total Cell Count [8]: 82
- Population Apoptotic (%) [9]: 71%
- Population Fragmented Nuclei (%) [9]: 14%
- Population Healthy Nuclei (%) [9]: 72%
- Population Hoechst High Intensity Objects (%) [9]: 9%
- Population Membrane Permeable-Phenotype (%) [9]: 0%
- Population Mitochondria Different-Phenotype (%) [9]: 1%
- Population Mitotic Cells (%) [9]: 28%
- Population Normal (%) [9]: 90%
- Population Pyknosed Nuclei (%) [9]: 13%
- Population Tubulin-Different-Phenotype (%) [9]: 23%
- Total Cell Count [9]: 178
- Population Apoptotic (%) [10]: 39%
- Population Fragmented Nuclei (%) [10]: 30%
- Population Healthy Nuclei (%) [10]: 48%
- Population Hoechst High Intensity Objects (%) [10]: 3%
- Population Membrane Permeable-Phenotype (%) [10]: 9%
- Population Mitotic Cells (%) [10]: 60%
- Population Normal (%) [10]: 96%
- Population Pyknosed Nuclei (%) [10]: 20%
- Population Tubulin-Different-Phenotype (%) [10]: 56%
- Total Cell Count [10]: 114
- Population Apoptotic (%) [11]: 55%
- Population Fragmented Nuclei (%) [11]: 26%
- Population Healthy Nuclei (%) [11]: 61%
- Population Hoechst High Intensity Objects (%) [11]: 6%
- Population Membrane Permeable-Phenotype (%) [11]: 2%
- Population Mitochondria Different-Phenotype (%) [11]: 3%
- Population Mitotic Cells (%) [11]: 44%
- Population Normal (%) [11]: 93%
- Population Pyknosed Nuclei (%) [11]: 11%
- Population Tubulin-Different-Phenotype (%) [11]: 29%
- Total Cell Count [11]: 164
- Population Apoptotic (%) [12]: 45%
- Population Fragmented Nuclei (%) [12]: 49%
- Population Healthy Nuclei (%) [12]: 36%
- Population Hoechst High Intensity Objects (%) [12]: 2%
- Population Membrane Permeable-Phenotype (%) [12]: 3%
- Population Mitochondria Different-Phenotype (%) [12]: 17%
- Population Mitotic Cells (%) [12]: 54%
- Population Normal (%) [12]: 97%
- Population Pyknosed Nuclei (%) [12]: 13%
- Population Tubulin-Different-Phenotype (%) [12]: 51%
- Total Cell Count [12]: 81
